Hits are enriched below; roughly 5.8% of the tested compounds scored in any of these assays.
T cruzi growth-1: T. cruzi proliferation inhibition. T. cruzi beta-gal in NIH3T3, GalScreen luminescence, 90 h. inhibition, % at 8.34 µM. 5.9% of 77,000 active. AID 624255;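 active means mean inhibition above about 93%, with at least 55% of replicates each passing it, limit read from the data, passing the limit was not always enough; inconclusive means only one of those two conditions holds; inactive means neither condition holds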
IDH1 R132H inh: blocks human IDH1 R132H reductase activity; O75874; diaphorase/resazurin fluorescence, 60 min; inhibition, % at 10 µM; 0.18% of 70,000 active; AID 624101; in the data active means inhibition above about 34%; inconclusive means no clear call, values can overlap the other calls; inactive means below about 11%
Target sequence (O75874 whole entry R132H): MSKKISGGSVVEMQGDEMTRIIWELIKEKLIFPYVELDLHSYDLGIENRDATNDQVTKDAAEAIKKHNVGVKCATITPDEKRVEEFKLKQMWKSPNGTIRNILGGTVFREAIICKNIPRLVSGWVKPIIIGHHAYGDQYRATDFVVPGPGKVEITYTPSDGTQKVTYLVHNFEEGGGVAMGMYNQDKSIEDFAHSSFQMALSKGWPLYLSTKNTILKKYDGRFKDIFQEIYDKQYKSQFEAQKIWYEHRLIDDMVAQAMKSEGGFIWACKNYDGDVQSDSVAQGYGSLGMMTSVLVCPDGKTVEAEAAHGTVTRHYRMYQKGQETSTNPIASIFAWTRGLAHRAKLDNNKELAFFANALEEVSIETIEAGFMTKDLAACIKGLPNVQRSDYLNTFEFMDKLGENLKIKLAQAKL
Pf Dd2 inh: P. falciparum Dd2 growth inhibition; 2.3% of 94,000 active; SYBR Green, 72 h; stronger effect = lower value; AID 1159554; activity change, % at 10 µM; in the data active means activity change below about -80%; inconclusive means no clear call, values can overlap the other calls
GASC1 inh: inhibitors of human demethylase GASC-1 KDM4C; Q9H3R0; GST-KDM4C 2-372, H3K9me3 peptide, LANCE TR-FRET; inhibition, % at 12.5 µM; 0.15% of 96,000 active;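 active means mean replicate inhibition above about 25%, with at least 55% of replicates also reaching it, limit read from the data, passing the limit was not always enough; inconclusive means only one of those two conditions met; inactive means neither condition met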
Target sequence (Q9H3R0 2-372 limits assumed): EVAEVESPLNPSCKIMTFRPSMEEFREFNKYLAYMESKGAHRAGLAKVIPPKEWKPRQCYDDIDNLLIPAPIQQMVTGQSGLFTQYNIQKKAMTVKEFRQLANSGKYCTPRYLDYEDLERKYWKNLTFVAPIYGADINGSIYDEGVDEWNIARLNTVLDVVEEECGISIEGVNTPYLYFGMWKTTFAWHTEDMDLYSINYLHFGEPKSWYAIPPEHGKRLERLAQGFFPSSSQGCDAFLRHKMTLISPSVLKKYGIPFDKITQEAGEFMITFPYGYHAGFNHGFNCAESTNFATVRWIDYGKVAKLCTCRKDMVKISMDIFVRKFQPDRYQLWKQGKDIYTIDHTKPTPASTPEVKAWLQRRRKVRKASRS
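Assay system: GST-GASC-1 enzyme fragment 2-372 | Amount: 10 nM enzyme | Medium: HEPES buffer, pH 7.5, plus ascorbate | Reagent: H3K9me3 peptide substrate, Fe(II), 2-oxoglutarate | Doses: Single-point compound screen | Incubation: 30 min demethylation and 1 h detection at room temperature | Measured by: LANCE TR-FRET, excitation 340 nm, emissions 618 and 671 nm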
T cruzi growth-2: inhibitors of T. cruzi proliferation; shares compounds with T cruzi growth-1; T. cruzi beta-gal in NIH3T3, GalScreen luminescence, 90 h; inhibition, % at 8.35 µM; 72% of 5,600 active; AID 651739;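 active means mean replicate inhibition above about 95% and at least 55% of replicates individually reaching it, limit read from the data; inconclusive means only one of the two criteria is met; inactive means neither criterion is met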
T cruzi growth-3: blocks T. cruzi growth in NIH3T3 host cells; AID 651740; T. cruzi beta-gal in NIH3T3, GalScreen luminescence, 90 h; 21% of 5,600 active; inhibition, % at 2.09 µM; shares compounds with T cruzi growth-1;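 active means mean inhibition above about 95%, with at least 55% of replicates also reaching it, limit read from the data; inconclusive means meets just one of the two conditions; inactive means meets neither condition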
3T3 cytotox: NIH/3T3 (mouse) viability loss; shares compounds with T cruzi growth-1; NIH/3T3 viability, CellTiter-Glo ATP luminescence, 90 h; cytotoxicity (signal decrease), % at 8.35 µM; 14% of 5,600 active; AID 651742;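 active means mean signal decrease across replicates above about 35% based on untreated-well scatter, with enough replicates individually passing, limit read from the data; inconclusive means no rule stated though some were filed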
NIH3T3 tox 2: NIH/3T3 (mouse) viability loss; shares compounds with T cruzi growth-1; NIH/3T3 viability, CellTiter-Glo ATP luminescence, 90 h; inhibition, % at 24.9 µM; 56% of 5,600 active;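 active means mean loss of cell viability signal at or above a set limit, and enough replicates individually reaching it; inconclusive means meets only the mean limit or only the replicate share; inactive means meets neither condition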
Large screens that a line does not name were inactive (follow-up assays come after a bar, where shown).

C/C=C/c1ccc([C@H]2[C@@H](CO)N3CCCCN(C(=O)C4CCCC4)C[C@@H]23)cc1	T cruzi growth-1 107 (no result: IDH1 R132H inh) | T cruzi growth-2 108 | T cruzi growth-3 inactive | 3T3 cytotox inactive | NIH3T3 tox 2 inactive
O=C(Nc1cccc(F)c1)N1CCCCN2[C@H](CO)[C@@H](c3ccc(-c4ccncc4)cc3)[C@@H]2C1	T cruzi growth-1 103 (no result: IDH1 R132H inh) | T cruzi growth-2 113 | T cruzi growth-3 inactive | 3T3 cytotox 36 | NIH3T3 tox 2 31
COc1ccc(S(=O)(=O)Nc2ccc3c(c2)C(=O)N([C@@H](C)CO)C[C@H](C)[C@@H](CN(C)C(=O)Nc2ccccc2)OCCCC[C@H](C)O3)cc1	none (no result: IDH1 R132H inh)
O=C(c1cccnc1)N1C[C@@H]2[C@H](c3ccccc31)[C@@H](CO)N2CC1CCCC1	none (no result: IDH1 R132H inh)
COC(=O)C[C@H]1CC[C@H]2[C@@H](COc3ccc(NS(=O)(=O)c4ccc(F)cc4)cc3C(=O)N2C)O1	none (no result: T cruzi growth-1, IDH1 R132H inh)
CO[C@H]1CN(C)C(=O)c2cc(NS(=O)(=O)c3cccc(F)c3)ccc2OC[C@@H](C)N(Cc2cc(F)ccc2F)C[C@@H]1C	T cruzi growth-1 112 | T cruzi growth-2 110 | T cruzi growth-3 inactive | 3T3 cytotox inactive | NIH3T3 tox 2 inactive
Cc1ccc(S(=O)(=O)N[C@@H]2CC[C@H](CCNC(=O)C3CCCCC3)O[C@@H]2CO)cc1	none
O=C(C[C@H]1CC[C@H]2[C@@H](COC[C@H](O)CN2Cc2ccccc2F)O1)N[C@H]1CCN(Cc2ccccc2)C1	none (no result: IDH1 R132H inh, GASC1 inh)
COc1ccc(CN(C)C[C@H]2Oc3ccc(NC(=O)Nc4ccccc4)cc3CC(=O)N([C@@H](C)CO)C[C@H]2C)cc1	none (no result: IDH1 R132H inh)
Cc1ccccc1S(=O)(=O)N1[C@H](C#N)[C@@H](c2ccc(-c3ccc(F)cc3)cc2)[C@@H]1CO	none (no result: IDH1 R132H inh)
N#Cc1ccc(-c2ccc([C@@H]3[C@H](CO)N4CCCCN(S(=O)(=O)c5ccccc5)C[C@@H]34)cc2)cc1	T cruzi growth-1 inconclusive (no result: IDH1 R132H inh) | T cruzi growth-2 inactive | T cruzi growth-3 inactive | 3T3 cytotox inactive | NIH3T3 tox 2 44
C[C@H](CO)N1C[C@H](C)[C@@H](CN(C)CC2CCCCC2)OCCCC[C@H](C)Oc2ccc(NC(=O)Nc3ccc(F)cc3)cc2C1=O	T cruzi growth-1 114.3 | T cruzi growth-2 98.4 | T cruzi growth-3 110.7 | 3T3 cytotox inactive | NIH3T3 tox 2 103.0
O=C(C1CCCC1)N1CCCCN2[C@H](CO)[C@@H](c3ccc(C#CC4(O)CCCC4)cc3)[C@@H]2C1	none (no result: IDH1 R132H inh, GASC1 inh)
Cc1noc(C)c1NC(=O)Nc1ccc2c(c1)C(=O)N(C)[C@H]1CC[C@H](CC(=O)N[C@H]3CCN(Cc4ccccc4)C3)O[C@H]1CO2	T cruzi growth-1 106.0 (no result: IDH1 R132H inh) | T cruzi growth-2 inactive | T cruzi growth-3 inactive | 3T3 cytotox inactive | NIH3T3 tox 2 inactive
C[C@@H]1CCCCO[C@H](CN(C)Cc2ccc3c(c2)OCO3)[C@H](C)CN([C@@H](C)CO)C(=O)c2cc(NC(=O)c3ccncc3)ccc2O1	T cruzi growth-1 112 | T cruzi growth-2 inactive | T cruzi growth-3 inactive | 3T3 cytotox inactive | NIH3T3 tox 2 inactive
C[C@@H]1CN([C@@H](C)CO)C(=O)c2cc(NC(=O)Nc3ccc(F)cc3)ccc2O[C@@H](C)CCCCO[C@H]1CN(C)Cc1ccc(C(F)(F)F)cc1	T cruzi growth-1 109, Pf Dd2 inh inconclusive | T cruzi growth-2 100 | T cruzi growth-3 112 | 3T3 cytotox inactive | NIH3T3 tox 2 inactive
C[C@@H]1CN([C@H](C)CO)S(=O)(=O)c2ccc(C3=CCCC3)cc2O[C@H]1CN(C)CC1CCCC1	T cruzi growth-1 105 | T cruzi growth-2 inactive | T cruzi growth-3 inactive | 3T3 cytotox 59 | NIH3T3 tox 2 105
C[C@@H]1CN([C@@H](C)CO)C(=O)c2cc(NS(=O)(=O)c3ccc(Cl)cc3)ccc2O[C@@H]1CN(C)Cc1ccc(C(F)(F)F)cc1	T cruzi growth-1 126 | T cruzi growth-2 96 | T cruzi growth-3 inactive | 3T3 cytotox 68 | NIH3T3 tox 2 104
CC(C)C#Cc1ccc2c(c1)O[C@H](CN(C)C(=O)c1cccc(F)c1)[C@@H](C)CN([C@@H](C)CO)S2(=O)=O	T cruzi growth-1 101 | T cruzi growth-2 103 | T cruzi growth-3 inactive | 3T3 cytotox inactive | NIH3T3 tox 2 34
COc1ccc(C#Cc2ccc3c(c2)[C@H]2[C@H](CCN2C(=O)C2CCOCC2)[C@H](CO)N3)cc1	none (no result: IDH1 R132H inh)
Cn1cnc(S(=O)(=O)N2CCCCN3[C@H](CO)[C@@H](c4ccc(-c5ccccc5)cc4)[C@H]3C2)c1	T cruzi growth-1 98 (no result: IDH1 R132H inh) | T cruzi growth-2 inactive | T cruzi growth-3 inactive | 3T3 cytotox inactive | NIH3T3 tox 2 inactive
C[C@H]1CN([C@@H](C)CO)S(=O)(=O)c2ccc(C#Cc3ccccc3)cc2O[C@@H]1CN(C)C(=O)Nc1ccc2c(c1)OCO2	T cruzi growth-1 131 | T cruzi growth-2 106 | T cruzi growth-3 inactive | 3T3 cytotox inactive | NIH3T3 tox 2 inactive
C[C@@H]1CN([C@H](C)CO)C(=O)c2cc(NC(=O)CCCCCC(=O)Nc3ccccc3N)ccc2O[C@@H]1CN(C)Cc1ccc(Oc2ccccc2)cc1	none (no result: T cruzi growth-1, IDH1 R132H inh)
CC(C)NC(=O)N1[C@@H](CO)[C@@H]2c3ccccc3NC[C@@H]21	none (no result: IDH1 R132H inh)
N#Cc1ccc(-c2ccc([C@@H]3[C@H]4CN(S(=O)(=O)c5ccccc5)CCCCN4[C@H]3CO)cc2)cc1	T cruzi growth-1 101 (no result: IDH1 R132H inh) | T cruzi growth-2 103 | T cruzi growth-3 inactive | 3T3 cytotox inactive | NIH3T3 tox 2 29
O=C(Nc1ccc(Cl)c(Cl)c1)N[C@H]1CC[C@@H](CCn2cc(C3CC3)nn2)O[C@H]1CO	none (no result: T cruzi growth-1)
O=C(c1cccc(F)c1)N1CC[C@@H]2[C@H]1c1cc(C#Cc3ccc(F)cc3)ccc1N[C@@H]2CO	T cruzi growth-1 114.3 (no result: IDH1 R132H inh) | T cruzi growth-2 107.7 | T cruzi growth-3 inactive | 3T3 cytotox inactive | NIH3T3 tox 2 79.1
Cn1cnc(S(=O)(=O)N2CCCCN3[C@@H](CO)[C@H](c4ccc(-c5ccccc5)cc4)[C@@H]3C2)c1	T cruzi growth-1 100 (no result: IDH1 R132H inh) | T cruzi growth-2 inactive | T cruzi growth-3 inactive | 3T3 cytotox inactive | NIH3T3 tox 2 33

Compound activity: PubChem, Broad Institute
